Results: the EternaBench riboswitch data

System: MS2 coat protein
Experiment: apparent Kd, MS2 coat protein; higher = weaker binding; RNA-MaP array
Method in brief: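 Apparent Kd is the median of per-cluster binding-curve fits for designed RNAs transcribed from sequenced DNA templates on an Illumina sequencing chip. The RNAs were incubated at room temperature with fluorescently labeled MS2 coat protein at 1.5 nM to 3 μM, with or without input ligand, and designs measured on fewer than 10 clusters were excluded.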

[1] = designed as: ON switch for flavin mononucleotide, no ligand
[2] = ligand present: flavin mononucleotide, designed as: ON switch for flavin mononucleotide
[3] = designed as: OFF switch for flavin mononucleotide, no ligand
[4] = ligand present: flavin mononucleotide, designed as: OFF switch for flavin mononucleotide
[5] = designed as: OFF switch for tryptophan, no ligand
[6] = ligand present: tryptophan, designed as: OFF switch for tryptophan

Row | Sequence | apparent Kd [1] | apparent Kd [2] | apparent Kd [3] | apparent Kd [4] | also measured
1 | ACUCAACAUGAGGAUCACCCAUGUACUCCAAACAAAGGAUAUUGUGAGUUAAUAUGCAUGCAAGAAGGUUGGUUCA | 0.0428 µM | 0.0363 µM |  |  | 
2 | AGUGUAAUAUAAGGAUAUAACCGCACAAGAAUGUUAGAAGGUAUUUUACAUGAGGAUCACCCAUGUGAAUGUAGUCCUCACUAU |  |  | 0.0096 µM | 0.0105 µM | 
3 | AUGAAACAUGAGGAUCACCCAUGUGAGGAUAUGGUCUCGAACAAAAUACAAACACCAUCCAGAAGGCACAUGAA |  |  | 0.0298 µM | 0.0277 µM | 
4 | GGGAGAGAGGUCAGGAUAUUGCGGCGAAAUGCAGUCAAGAAGGGACAUGAGGAUCACCCAUGUACAUCAAGAGC |  |  | 0.00638 µM | 0.0104 µM | 
5 | CCGAGGGUAGGAUAUUAGCACUUCUACAUGAGGAUCACCCAUGUACCUCAUCAUGAUGCCUAAGAAGGACCAGUGU |  |  | 0.0657 µM | 0.158 µM | 
6 | GAACGUAGAGGAUAUACGACAAUGCACUGAUCGACGAGUACACAUGAGGAUCACCCAUGUAGAAGGCUAGGAAU |  |  | 0.00728 µM | 0.00645 µM | 
7 | GUGGCGUAAGGAUAUCGUGGGAAGUGAUGAACGCUCUACUUCGAGAAGGUACAUGAGGAUCACCCAUGUGAGGG |  |  | 0.151 µM | 0.129 µM | 
8 | CGCACACAGCAACCAAAAUAAACAUGAGGAUCACCCAUGUCACAGGAUAUGGCGAACCCAGGCGACCAGAAGGGUGUAAACACA | 0.0266 µM | 0.0186 µM |  |  | 
9 | UUGAUCGCUCAGAAGGACGCGCAGGACCAAGCCGUAGGAUAUGACGAAUGCUAACGGAGUCCACAUGAGGAUCACCCAUGUGCA | 0.0652 µM | 0.0189 µM |  |  | 
10 | GGUCGUGAUAAGGAUAUUGGCUGUCGUGCAAUCCAAGAAGGUAUCACAUGAGGAUCACCCAUGUACGCGUGUUG |  |  | 0.0442 µM | 0.0856 µM | 
11 | ACAUGAGGAUCACCCAUGUGGUCGGCUAUCUACCCAAUGGGCGAGGAUAUCGAGGCAAGAUAAUUCGAGAAGGCGCGUAAGAUA |  |  | 0.101 µM | 0.0474 µM | 
12 | GUGAUCAGCGAGAAGGAGCGUGAACUGUUACGGAGAUGUAACAUAACAUGAGGAUCACCCAUGUGCUAGGAUAUCGGUAAAUAU | 0.0133 µM | 0.0074 µM |  |  | 
13 | UCUUCGUUGGCGUCACAAUUCAUGCAAUGCCGAGGACCGGUACGGCCGCCACUCGGACUAAUACAUGAGGAUCACCCAUGUCGUG |  |  |  |  | apparent Kd [5]: 0.123 µM; apparent Kd [6]: 0.102 µM
14 | CGGUUACUAGGAUAUACAUGAGGAUCACCCAUGUGACCUCCCGUCACGCGUGUACUGGGUAGAAGGAGUCAGGU |  |  | 0.0248 µM | 0.0348 µM | 
15 | CCUCAAAUGACAUGAGGAUCACCCAUGUAGCGCACAACCGCUAGAAGGACGACAAAGUCUUAUGCGUAGGAUAUAGCGAGCGCG | 0.132 µM | 0.133 µM |  |  | 
16 | CAGAACAUGAGGAUCACCCAUGUAAACGACCGAGGACCGGUACGGCCGCCACUCGAUAUGUCUUGAGGGAGAUAUGGAUUCACAU |  |  |  |  | apparent Kd (designed as: ON switch for tryptophan, no ligand): 0.0399 µM; apparent Kd (ligand present: tryptophan, designed as: ON switch for tryptophan): 0.0383 µM
17 | CGUGAAUACGAAGGAUAUGAAACAUGAGGAUCACCCAUGUAAGGUUUAAGCGACGGCUUGACAGGUCAGAAGGUCGUCCGCAUG | 0.0422 µM | 0.0278 µM |  |  | 
18 | AAAUACGUAAAACAUGAGGAUCACCCAUGUACAUUUAUUACCAGAAGGAGCGCUAAAAGUACCAGCUAGGAUAUGGGAAGCAAC | 0.00805 µM | 0.00583 µM |  |  | 
19 | AGGAAUAAGACAGGAUAUCGUAAAAUAUAAAACCGAGAAGGGUCACAUGAGGAUCACCCAUGUGUUCCAACGGUGAUCCCUAGA |  |  | 0.0649 µM | 0.0682 µM | 
20 | AACAGAAGGCAAGGAUAUAAGGGACCCCCAACAUGAGGAUCACCCAUGUUCUAUGAGGCCGAAUUUUAGAAGGUGCGGGACUAG | 0.0439 µM | 0.0322 µM |  |  | 
21 | GUGAAACAUGAGGAUCACCCAUGUUAGGAUAUAACGCGACGGCAGGGAUCUGCGCUACUUAGAAGGAACGGGAC |  |  | 0.0115 µM | 0.00973 µM | 
22 | GAUUGAGUUCUAGGAUAUCCAGAGCGGCGUGGGACAUGAGGAUCACCCAUGUGCUCUAUGAUCAUGGAGAAGGAGAACCCCGUU |  |  | 0.0373 µM | 0.046 µM | 
23 | AUCAGUCAAGAAGGAUAUGCAAUAUCCUGGCACGUAGACAUGAGGAUCACCCAUGUGCAGGCUAAGCAGAAGGUCUUAGAAGGU |  |  | 0.016 µM | 0.0098 µM | 
24 | GUCGCAAUCCAGAAGGACGGGCUUGGCGAGUACGUAGGAUAUGGCAGUCACAUGAGGAUCACCCAUGUCAGGAAUUUAAUCAGG | 0.0538 µM | 0.0217 µM |  |  | 

Row | Sequence | apparent Kd [1] | apparent Kd [2] | apparent Kd [3] | apparent Kd [4] | also measured
25 | AUCAAGUGAGGAUAUCCGUAGACUCCUAAUCAGCGACUCAAGGAGAAGGCACAUGAGGAUCACCCAUGUUAGAU |  |  | 0.0196 µM | 0.0208 µM | 
26 | UGGACGCAACGAGCACGAGGUCGGCAGCUACGAGGACCGGUACGGCCGCCACUCGAGUUACGACAUGAGGAUCACCCAUGUAAGG |  |  |  |  | apparent Kd [5]: 0.0416 µM; apparent Kd [6]: 0.178 µM
27 | GGUUGACCUGAGGAACAUGAGGAUCACCCAUGUGUUAGCGGAAAGGAUAUUCGAUUGCACGUUAAGAAGAAGGUUCCAACGUUA | 0.0144 µM | 0.0158 µM |  |  | 
28 | AAAAGGAUGAUAGGAUAUCAUAACAUGAGGAUCACCCAUGUACAGACGCAACGCUAAACUAGACAUGAGAAGGAUCACAAAACA | 0.179 µM | 0.0822 µM |  |  | 
29 | GGUCUGCCAUUUCAGGAUAUGCUCAGUGCAACAUGAGGAUCACCCAUGUCAGGCUCGAACGACUCGCAGAAGGGAAGUCACGGAUG | 0.102 µM | 0.0614 µM |  |  | 
30 | GAUAUGGUGGCUCAGGAUAUGCAAGGCUUAACAUGAGGAUCACCCAUGUUAUUUAAUGUGCAAGCGCAGAAGGGAGCUUGGCAAAA | 0.00939 µM | 0.00553 µM |  |  | 
31 | GUCUUGUAAGGAUAUGAUCAGUAGGAAAGAUGGCAGCAUCAUCAGAAGGUACAUGAGGAUCACCCAUGUUGUGA |  |  | 0.017 µM | 0.0229 µM | 
32 | ACACGCUAAGGAUAUACAUGAGGAUCACCCAUGUUAAAAGUUAAAUAGGAAUGAUACCGUAGAAGGUAGGAUGA |  |  | 0.0132 µM | 0.0114 µM | 
33 | CACCAAUUUCGAGGAUAUACGGCCGGUUAACAUUCGUCUUACAUGAGGAUCACCCAUGUGUUCGCGUAGAAGGCGAUUCUUAAU | 0.0353 µM | 0.0312 µM |  |  | 
34 | AAAAUCUGGUGAGGAUAUUGUUGAUGAUACAAACAAGAAGGCACGUUGACAUAGCGGGACAACAUGAGGAUCACCCAUGUCACU |  |  | 0.0466 µM | 0.0421 µM | 
35 | CAUCAGAGUGUCAGGAUAUGUUCAAAUAACUCGGGACAGAAGGGACAUGAGGAUCACCCAUGUGCAUAAAUUUA |  |  | 0.0184 µM | 0.0469 µM | 
36 | AGCGCGAAUAGAUCCAAAGUUAUUAGUGAGCGAGGACCGGUACGGCCGCCACUCGUGGCUCUACAUGAGGAUCACCCAUGUACAU |  |  |  |  | apparent Kd [5]: 0.354 µM; apparent Kd [6]: 0.432 µM
37 | AACAUGAGGAUCACCCAUGUAGGUACUUCUCGACGGCCUACAAGAAGGUGUUGUAAAGUCAAGAACAAGGAUAUUGUGAUGGCU |  |  | 0.555 µM | 0.371 µM | 
38 | GCAGUCCUCCGAGGAUAUAUGACAAUUGACGUGAGAUGUUAGCACAUGAGGAUCACCCAUGUUUUAUAGAAGGCGGGAUAGGUU | 0.0205 µM | 0.0183 µM |  |  | 
39 | AUGGUGUCUUAAGGAUAUGCUCGACAUGAGGAUCACCCAUGUGCCUCGUUUUCCCAACCGAGGUCGCAGAAGGUAAGUGACGUG | 0.313 µM | 0.037 µM |  |  | 
40 | UGGACUGUGACAUGAGGAUCACCCAUGUAAAUAAUUCCGCAUAGAAGGGUCCAACGUAAAUGAAGACAGGAUAUAUGGGAGCGU | 0.0454 µM | 0.024 µM |  |  | 
41 | AACUGGAAGGAAGGAUAUUCAACCACGAUCAGUGCCAAGCACAUGAGGAUCACCCAUGUUGUCCUGAAGAAGGUCCUAUGUCAA |  |  | 0.0163 µM | 0.0115 µM | 
42 | CGUCAGUAAGGAUAUACCCGCACUUAACACGAGCGUCGUCGGUAGAAGGUACAUGAGGAUCACCCAUGUAGAAA |  |  | 0.00784 µM | 0.00895 µM | 
43 | AGCGAUGACUGAGGAUAUGCUGUUAGGACAUUGCAACAUGAGGAUCACCCAUGUGAAGGCCGUCAGCAGAAGGCAGUACGUGGA | 0.00608 µM | 0.00475 µM |  |  | 
44 | AUGCGCUAUAUGGAUACCAGUAUGAUAAUUGACAUGAGGAUCACCCAUGUGAGCUCUACCUACCCUUGGCAGCCAACCCUAUUUG |  |  |  |  | apparent Kd (designed as: ON switch for theophylline, no ligand): 0.0219 µM; apparent Kd (ligand present: theophylline, designed as: ON switch for theophylline): 0.0229 µM
45 | UAAAUCUUACAACACAUGAGGAUCACCCAUGUACGGGCGGGAUAGGAUAUCGAAAUGGUCUCAAACGAGAAGGAUCCUUCUUAU | 0.0467 µM | 0.0278 µM |  |  | 
46 | AACGAUUAAUCGGCCGCCACUCACAUGAGGAUCACCCAUGUUGUUCUUCCAGGUGGUUCUGUUCCGAGGACCGGGAUUCCGUCCU |  |  |  |  | apparent Kd [5]: 0.0551 µM; apparent Kd [6]: 0.0575 µM
47 | ACAUGAGGAUCACCCAUGUUCACGGUUCACGAAGUCUAAAGCUAGGAUAUCAUUGGGUGGGCGCAUGAGAAGGAGCUUCCCGUA | 0.0701 µM | 0.0443 µM |  |  | 
